Screening results: PubChem, Columbia University Molecular Screening Center
Insulin prom act: activators of insulin promoter-driven GFP, primary screen, imaging, TRM-6 cells, eGFP reporter, cell count. plate-scaled: unstimulated 0, stimulated control 100. activation, % at 2 µM. 0.81% of 130,000 active. AID 1296, 2008;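 active means activation at 2 µM above a set limit, confirmed on inspection of the cell images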;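 further: share of cells whose green reporter signal exceeds an intensity cutoff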
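System: human fetal islet-derived TRM-6 cells with tamoxifen-inducible insulin promoter–eGFP reporter; input: seeding density of 1,000 cells per well; buffer or medium: Low-glucose (5.5 mM) medium with tamoxifen; incubation: compound exposure 48 h, 37 °C; measured by: high-content imaging of fixed cells with Hoechst nuclear stain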
* hit, by the source's call; [ ] = remark or other dose. The full list was thinned out, with hits kept by preference.

Screening Cc1cccc(N(NC(=O)C(C)(C)O)C(=O)c2ccccc2)c1 returned Insulin prom act 0.
For CCSC(SCC)[C@H](O)[C@@H](O)[C@H](O)[C@H](O)CO the results were Insulin prom act 5.
CC(=O)N(C)c1ccc(OCC(O)Cn2c3ccc(Cl)cc3c3cc(Cl)ccc32)cc1 (stereo unspecified) was read as Insulin prom act 4.
Screening C=CCNC(=O)COC(=O)c1ccc(C)c(NC(=O)c2ccco2)c1 returned Insulin prom act -73.
`CCn1cc(C(=O)NCCc2ccccc2)c(=O)c2cc(S(=O)(=O)N3CCCC3)ccc21` gave Insulin prom act 0.
`COCCNC(=O)COC(=O)/C=C/c1cnc2ccccc2n1` gave Insulin prom act 9.
`CCN(CC)c1ccc(NC(=O)/C=C\c2ccccc2Cl)cc1` gave Insulin prom act 0.
`COCCNC(=O)NC(=O)COC(=O)c1cc([N+](=O)[O-])ccc1Sc1nc(C)cs1` gave Insulin prom act 3.
For CCC(C(=O)NC1CCCC1)N(C(=O)Cn1nnc(-c2ccc(C)o2)n1)c1cnc2ccccc2c1 (stereo unspecified) the results were Insulin prom act 160*.
Screening O=C(CNC(=O)c1ccccc1)OCc1ccc([N+](=O)[O-])cc1 returned Insulin prom act -7.
For Cc1cccc(N(C(=O)c2ccc(CN3CCOCC3)o2)C(C(=O)NC(C)(C)C)c2ccc(F)cc2)c1 (stereo unspecified) the results were Insulin prom act 267.
CC12CNCC(C)(CN(C3(O)C(=O)Nc4ccc(Br)cc43)C1)C2=O (stereo unspecified) was read as Insulin prom act 7.
Cc1cnc(C(=O)Nc2cc(S(=O)(=O)N3CCOCC3)ccc2N2CCN(C)CC2)cn1 was read as Insulin prom act 10.
Screening CCN(CC)c1ccc2cc(-c3nc(-c4ccc(OC)cc4)cs3)c(=O)oc2c1 returned Insulin prom act 223*[fluoresces].
CCOC(=O)N1CCN(C(=O)c2ccc(OC)c(S(=O)(=O)N3CCOCC3)c2)CC1 was read as Insulin prom act -78.
CS(=O)(=O)N1CCC(C(=O)N2CCN(Cc3ccccc3)CC2)CC1 was read as Insulin prom act 438*.
Cc1nn(-c2ccccc2)c(C)c1/C=N/NC(=O)CSc1nnc(SCc2cccc3ccccc23)s1 was read as Insulin prom act 0.
Screening O=C(Nc1c2c(nc3ccccc13)CCCC2)c1ccccc1F returned Insulin prom act -64.
Screening Fc1ccc(OCCCCN2CCOCC2)cc1 returned Insulin prom act -7.
For O=C(c1cnccn1)N(c1ccccc1)C1(C(=O)NC2CCCC2)CCCCC1 the results were Insulin prom act 100*.
Screening O=C(Cn1cnnn1)Nc1ccccc1Cc1ccccc1 returned Insulin prom act 20.
Screening Cc1onc(-c2ccccc2Cl)c1C(=O)N1CCN(Cc2ccc3c(c2)OCO3)CC1 returned Insulin prom act -3.
Cc1cc(Cl)ccc1OCC(=O)N1CCCCC1 was read as Insulin prom act -7.
For CCOc1cc(S(=O)(=O)N2CCOCC2)ccc1F the results were Insulin prom act -81.
`Cc1ccc(C(=O)NCc2cccnc2)cc1S(=O)(=O)Nc1ccccc1` gave Insulin prom act 10.
For COc1ccc(CCn2nnnc2C(C(C)C)N2CCN(c3ncccn3)CC2)cc1OC (stereo unspecified) the results were Insulin prom act 170*.
For COc1ccc(NC(=O)N2CCN(S(C)(=O)=O)CC2)cc1 the results were Insulin prom act -5.
For CC1=CC(C)(C)N2C(=O)C3(N=C(N)NC(Nc4ccccc4)=N3)c3cc(C)cc1c32 (stereo unspecified) the results were Insulin prom act 481*.
Screening O=C(CN1CCCc2ccccc21)NCc1ccc2c(c1)OCO2 returned Insulin prom act -9.
`Cc1cccc(NC(=O)C2CCN(c3nccc(C)n3)CC2)c1` gave Insulin prom act 0.
For CCCNc1cc(C)c(C#N)c2nc3ccccc3n12 the results were Insulin prom act 381.
`Cc1cccc(OCC(O)CNC(=O)c2ccccc2C(=O)O)c1` (stereo unspecified) gave Insulin prom act -7.
Screening CC(=O)c1ccc(OCCCC(=O)Nc2cccc(S(=O)(=O)N(C)C)c2)cc1 returned Insulin prom act 0.
Cc1nn(Cc2ccc(C(=O)Nc3ccc(Br)c4cccnc34)o2)c(C)c1Br was read as Insulin prom act 331.
COc1ccc(/C=N/NC(=O)c2ccncc2)cc1Cn1nc([N+](=O)[O-])c(Br)c1C was read as Insulin prom act 394*.
For CCOC(=O)C1CCCN(Cc2sccc2C)C1 (stereo unspecified) the results were Insulin prom act -10.
Screening COc1ccccc1NC(=O)CCc1nc(-c2ccccc2F)no1 returned Insulin prom act 305*.
Screening Cc1ccc(-c2nnn(CC(=O)N(CC(=O)NC(C)C)c3cnc4ccccc4c3)n2)o1 returned Insulin prom act -71.
For CC(C)CCNC(=O)[C@@H](NC(=O)c1c(F)cccc1F)C(C)C the results were Insulin prom act 94*.
For O=C(CSc1nnc2ccccn12)NCc1cccs1 the results were Insulin prom act 3.
`COc1ccc(NC(=O)N[C@@H](CCSC)C(=O)O)cc1Cl` gave Insulin prom act -8.
For O=C(Nc1ccc(NS(=O)(=O)c2ccccc2)cc1)c1cccnc1 the results were Insulin prom act 7.
Screening O=C1c2ccccc2C(=O)N1OCCOCCOCCBr returned Insulin prom act 3.
For CCC1CCC2(CC1)NC(=O)N(CC(=O)Nc1cc(C)on1)C2=O (stereo unspecified) the results were Insulin prom act 0.
For COc1ccc(S(=O)(=O)N2CCCC(C(=O)Nc3cccnc3)C2)cc1Cl (stereo unspecified) the results were Insulin prom act -8.
For CC(C)(C)NC(=O)CSc1nncn1NCc1ccccc1 the results were Insulin prom act 0.
Screening Cc1ccc(S(=O)(=O)N2CCN(C(=O)c3cc(=O)c4ccccc4o3)CC2)cc1 returned Insulin prom act 0.
Cc1nc2nc(COc3ccccc3)nn2c(C)c1Cl was read as Insulin prom act 456*.
`COC(=O)c1cc(Br)c(=O)n(-c2ccccc2F)c1` gave Insulin prom act -5.
O=C(COn1nnc2ccc(C(F)(F)F)cc21)Nc1c(Cl)cccc1Cl was read as Insulin prom act 0.
CCN(CC)CCN1C(=O)c2ccccc2NC1c1ccc(C)cc1 (stereo unspecified) was read as Insulin prom act -6.
Screening CC(NC(=O)Cc1c(F)cccc1Cl)C1CCCO1 (stereo unspecified) returned Insulin prom act -3.
Screening O=C1NC2(CCC3(CC2)OCCO3)NN1c1ccc(Cl)cc1 returned Insulin prom act 8.
Screening Cc1cccc2nc(-c3ccccc3)nc(N3CCC(O)(c4ccc(Cl)cc4)CC3)c12 returned Insulin prom act 454*.
O=C(c1c(F)cccc1F)N1CCN(c2ncccn2)CC1 was read as Insulin prom act 0.
COc1cc(S(=O)(=O)NCc2cccnc2)ccc1F was read as Insulin prom act -9.
For CCOc1cc(/C=C(/C#N)c2ccc(F)cc2)ccc1OCc1ccc(C(=O)O)o1 the results were Insulin prom act 226.
Screening C#C[C@]1(O)CC[C@H]2[C@@H]3CCc4cc(OC)ccc4[C@H]3CC[C@@]21C returned Insulin prom act -5.
`O=[N+]([O-])c1ccc(Cl)c(/C=N/NC(=S)Nc2ccccc2)c1` gave Insulin prom act 5.
For Clc1ccc(-c2nn3cnnc3s2)c(Cl)c1 the results were Insulin prom act 0.
